Test results as given in ChEMBL document CHEMBL1145247, “4-Alkyl and 4,4'-dialkyl 1,2-bis(4-chlorophenyl)pyrazolidine-3,5-dione derivatives as new inhibitors of bacterial cell wall biosynthesis” (Bioorg Med Chem Lett, 2005).
Converted amounts (≈) assume the structure as drawn.

How the values were obtained:
[1] = target: T1, UDP-N-acetylenolpyruvoylglucosamine reductase (Staphylococcus aureus, UniProt P61431); assay: Inhibitory concentration against MurB enzyme in Staphylococcus aureus
T1 sequence (P61431 whole entry): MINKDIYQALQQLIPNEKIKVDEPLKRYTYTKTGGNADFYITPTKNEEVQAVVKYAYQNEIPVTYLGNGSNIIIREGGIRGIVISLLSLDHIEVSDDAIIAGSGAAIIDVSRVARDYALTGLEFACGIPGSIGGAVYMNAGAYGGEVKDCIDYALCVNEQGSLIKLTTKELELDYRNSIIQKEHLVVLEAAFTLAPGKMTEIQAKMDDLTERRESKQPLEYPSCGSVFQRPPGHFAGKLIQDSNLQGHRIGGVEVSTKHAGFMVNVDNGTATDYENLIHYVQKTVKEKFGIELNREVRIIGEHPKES
In short: (§1)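 Enzyme (20 nM) preincubated 20 min with inhibitor, then substrates added to final 50 µM EP-UNAG and 100 µM NADPH. Activity followed spectrophotometrically. At least six inhibitor concentrations between 1.5 and 50 µM per compound. IC50 from sigmoid Hill curve fit (0–100).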

[2] = target: UDP-N-acetylglucosamine 1-carboxyvinyltransferase (Escherichia coli K-12, UniProt P0A749); assay: Inhibitory concentration against MurA enzyme in Escherichia coli
UDP-N-acetylglucosamine 1-carboxyvinyltransferase, sequence (P0A749 whole entry): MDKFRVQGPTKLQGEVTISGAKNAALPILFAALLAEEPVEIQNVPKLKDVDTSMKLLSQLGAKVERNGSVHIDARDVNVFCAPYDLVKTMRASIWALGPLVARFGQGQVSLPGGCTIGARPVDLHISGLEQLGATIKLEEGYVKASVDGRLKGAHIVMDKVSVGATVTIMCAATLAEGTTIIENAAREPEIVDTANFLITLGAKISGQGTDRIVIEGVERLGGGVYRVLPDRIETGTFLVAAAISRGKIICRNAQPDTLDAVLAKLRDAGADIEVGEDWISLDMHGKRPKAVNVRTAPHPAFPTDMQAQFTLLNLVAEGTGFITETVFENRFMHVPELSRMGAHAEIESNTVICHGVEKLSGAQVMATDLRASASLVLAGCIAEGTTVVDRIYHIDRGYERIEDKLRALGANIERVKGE
In short: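 Enzyme preincubated with inhibitor 10 min at 37 °C before substrates were added. Reaction ran 30 min at 37 °C and was stopped with malachite green reagent (0.03% malachite green, 1.4% ammonium molybdate, 1.3 N HCl) for phosphate read-out.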

[3] = target: T2, UDP-N-acetylenolpyruvoylglucosamine reductase (Escherichia coli K-12, UniProt P08373); assay: Inhibitory concentration against MurB enzyme in Escherichia coli; in short: as §1
T2 sequence (P08373 whole entry): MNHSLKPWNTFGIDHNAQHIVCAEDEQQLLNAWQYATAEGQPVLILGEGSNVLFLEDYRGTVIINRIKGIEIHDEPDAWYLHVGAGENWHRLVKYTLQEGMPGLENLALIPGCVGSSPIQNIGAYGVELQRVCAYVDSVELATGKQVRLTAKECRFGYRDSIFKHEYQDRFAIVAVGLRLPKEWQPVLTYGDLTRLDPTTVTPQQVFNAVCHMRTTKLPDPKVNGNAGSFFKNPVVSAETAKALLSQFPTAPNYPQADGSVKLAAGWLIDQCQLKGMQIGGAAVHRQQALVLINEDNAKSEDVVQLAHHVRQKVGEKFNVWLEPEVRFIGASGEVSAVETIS

[4] = Minimum inhibitory concentration against cell wall biosynthesis of methicillin-susceptible Coagulase negative staphylococcus GC 646 (MSCNS); type: functional
In short: (§2)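 Broth microdilution per NCCLS M7-A3. Mueller–Hinton broth for staphylococci and enterococci, 2-fold serial dilutions of agent. Final inoculum 1–5 × 10^5 CFU/mL.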

Streptococcus pneumoniae [5] = assay: Minimum inhibitory concentration against cell wall biosynthesis of penicillin resistant Streptococcus pneumoniae GC 1894 (PRSP) in the presence of 4% bovine serum albumin; type: functional
Escherichia coli [6] = assay: Minimum inhibitory concentration against cell wall biosynthesis of Escherichia coli GC 4559; type: functional; in short: as §2
Escherichia coli [7] = assay: Minimum inhibitory concentration against cell wall biosynthesis of Escherichia coli GC 4560; type: functional
Enterococcus faecalis [8] = assay: Minimum inhibitory concentration against cell wall biosynthesis of vancomycin susceptible (ATCC) Enterococcus faecalis GC 4555; type: functional; in short: as §2
Staphylococcus aureus [9] = assay: Minimum inhibitory concentration against cell wall biosynthesis of methicillin susceptible Staphylococcus aureus GC 4543; type: functional
In short: (§3)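 Broth microdilution per NCCLS M7-A3 in Mueller–Hinton broth, aerobic. Agents tested as 2-fold serial dilutions, with a final inoculum of 1–5 × 10^5 CFU/mL. Plates incubated 18–22 h at 35 °C in ambient air. MIC read as the endpoint.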

Streptococcus pneumoniae [10] = assay: Minimum inhibitory concentration against cell wall biosynthesis of penicillin resistant Streptococcus pneumoniae GC 1894 (PRSP); type: functional
In short: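 Broth microdilution per NCCLS M7-A3, using Mueller–Hinton broth supplemented with 5% sheep blood. Agents tested as 2-fold serial dilutions, with a final inoculum of 1–5 × 10^5 CFU/mL.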

Enterococcus faecalis [11] = assay: Minimum inhibitory concentration against cell wall biosynthesis of vancomycin resistant Enterococcus faecalis GC 2242 (VRE); type: functional; in short: as §3
Staphylococcus aureus [12] = assay: Minimum inhibitory concentration against cell wall biosynthesis of methicillin resistant Staphylococcus aureus GC 1131; type: functional; in short: as §3

SMILES	IC50 [1]	IC50 [2]	IC50 [3]	MIC [4]	MIC (Streptococcus pneumoniae [5])	MIC (Escherichia coli [6])	MIC (Escherichia coli [7])	MIC (Enterococcus faecalis [8])	MIC (Staphylococcus aureus [9])	MIC (Streptococcus pneumoniae [10])	MIC (Enterococcus faecalis [11])	MIC (Staphylococcus aureus [12])
CC1(CCCCCCc2ccccc2)C(=O)N(c2ccc(Cl)cc2)N(c2ccc(Cl)cc2)C1=O	> 50 µM	> 50 µM	> 50 µM	> 200 µM	> 200 µM	> 200 µM	200 µM (≈ 99.1 µg/mL)	200 µM (≈ 99.1 µg/mL)	> 200 µM	0.78 µM (≈ 0.386 µg/mL)	100 µM (≈ 49.5 µg/mL)	–
CCC(CC)CC1C(=O)N(c2ccc(Cl)cc2)N(c2ccc(Cl)cc2)C1=O	–	> 50 µM	50 µM	200 µM (≈ 81.1 µg/mL)	> 200 µM	> 200 µM	200 µM (≈ 81.1 µg/mL)	200 µM (≈ 81.1 µg/mL)	100 µM (≈ 40.5 µg/mL)	25 µM (≈ 10.1 µg/mL)	100 µM (≈ 40.5 µg/mL)	100 µM (≈ 40.5 µg/mL)
CC1(CCOCc2ccccc2)C(=O)N(c2ccc(Cl)cc2)N(c2ccc(Cl)cc2)C1=O	–	> 50 µM	20 µM	> 200 µM	> 200 µM	> 200 µM	> 200 µM	> 200 µM	> 200 µM	100 µM (≈ 46.9 µg/mL)	–	200 µM (≈ 93.9 µg/mL)
O=C1C(Cc2cc(C(F)(F)F)cc(C(F)(F)F)c2)C(=O)N(c2ccc(Cl)cc2)N1c1ccc(Cl)cc1	–	> 50 µM	12 µM	50 µM (≈ 27.4 µg/mL)	> 200 µM	50 µM (≈ 27.4 µg/mL)	> 200 µM	50 µM (≈ 27.4 µg/mL)	25 µM (≈ 13.7 µg/mL)	6.25 µM (≈ 3.42 µg/mL)	25 µM (≈ 13.7 µg/mL)	25 µM (≈ 13.7 µg/mL)
O=C1C(Cc2ccccc2Cl)C(=O)N(c2ccc(Cl)cc2)N1c1ccc(Cl)cc1	> 50 µM	> 50 µM	> 50 µM	> 200 µM	> 200 µM	> 200 µM	> 200 µM	> 200 µM	> 200 µM	12.5 µM (≈ 5.57 µg/mL)	–	–
CCN(CC)CCC1C(=O)N(c2ccc(Cl)cc2)N(c2ccc(Cl)cc2)C1=O	–	> 50 µM	> 50 µM	200 µM (≈ 84.1 µg/mL)	> 200 µM	> 200 µM	> 200 µM	200 µM (≈ 84.1 µg/mL)	> 200 µM	100 µM (≈ 42 µg/mL)	200 µM (≈ 84.1 µg/mL)	100 µM (≈ 42 µg/mL)
O=C1C(CCc2ccccc2)C(=O)N(c2ccc(Cl)cc2)N1c1ccc(Cl)cc1	–	> 50 µM	35 µM	200 µM (≈ 85.1 µg/mL)	> 200 µM	> 200 µM	200 µM (≈ 85.1 µg/mL)	> 200 µM	200 µM (≈ 85.1 µg/mL)	50 µM (≈ 21.3 µg/mL)	200 µM (≈ 85.1 µg/mL)	200 µM (≈ 85.1 µg/mL)
O=C1C(Cc2cccc(C(F)(F)F)c2)C(=O)N(c2ccc(Cl)cc2)N1c1ccc(Cl)cc1	–	> 50 µM	18 µM	> 200 µM	> 200 µM	> 200 µM	> 200 µM	> 200 µM	> 200 µM	50 µM (≈ 24 µg/mL)	–	–
CC1(CC(=O)c2ccc(F)cc2F)C(=O)N(c2ccc(Cl)cc2)N(c2ccc(Cl)cc2)C1=O	> 50 µM	> 50 µM	49 µM	> 200 µM	> 200 µM	> 200 µM	> 200 µM	200 µM (≈ 97.9 µg/mL)	> 200 µM	> 200 µM	100 µM (≈ 48.9 µg/mL)	–
O=C1C(Cc2ccccc2)C(=O)N(c2ccc(Cl)cc2)N1c1ccc(Cl)cc1	–	> 50 µM	> 50 µM	> 200 µM	> 200 µM	> 200 µM	> 200 µM	> 200 µM	200 µM (≈ 82.3 µg/mL)	200 µM (≈ 82.3 µg/mL)	–	200 µM (≈ 82.3 µg/mL)
Cc1c(OCC(=O)c2ccc(F)cc2F)n(-c2ccc(Cl)cc2)n(-c2ccc(Cl)cc2)c1=O	> 50 µM	> 50 µM	> 50 µM	> 200 µM	–	> 200 µM	> 200 µM	> 200 µM	–	–	–	–
O=C1C(CCCc2ccccc2)C(=O)N(c2ccc(Cl)cc2)N1c1ccc(Cl)cc1	–	44.3 µM	10 µM	> 200 µM	> 200 µM	> 200 µM	200 µM (≈ 87.9 µg/mL)	> 200 µM	200 µM (≈ 87.9 µg/mL)	25 µM (≈ 11 µg/mL)	200 µM (≈ 87.9 µg/mL)	200 µM (≈ 87.9 µg/mL)
COc1cccc(CC2C(=O)N(c3ccc(Cl)cc3)N(c3ccc(Cl)cc3)C2=O)c1	–	> 50 µM	50 µM	200 µM (≈ 88.3 µg/mL)	> 200 µM	> 200 µM	> 200 µM	> 200 µM	> 200 µM	200 µM (≈ 88.3 µg/mL)	–	–
O=C1C(CCSCc2ccccc2)C(=O)N(c2ccc(Cl)cc2)N1c1ccc(Cl)cc1	5.1 µM	9.8 µM	5.2 µM	50 µM (≈ 23.6 µg/mL)	> 200 µM	> 200 µM	200 µM (≈ 94.3 µg/mL)	100 µM (≈ 47.1 µg/mL)	25 µM (≈ 11.8 µg/mL)	6.25 µM (≈ 2.95 µg/mL)	50 µM (≈ 23.6 µg/mL)	–
O=C1C(CCCCc2ccccc2)C(=O)N(c2ccc(Cl)cc2)N1c1ccc(Cl)cc1	6.8 µM	23.8 µM	5.6 µM	200 µM (≈ 90.7 µg/mL)	> 200 µM	> 200 µM	> 200 µM	200 µM (≈ 90.7 µg/mL)	200 µM (≈ 90.7 µg/mL)	25 µM (≈ 11.3 µg/mL)	100 µM (≈ 45.3 µg/mL)	200 µM (≈ 90.7 µg/mL)
CCCCCCCC1C(=O)N(c2ccc(Cl)cc2)N(c2ccc(Cl)cc2)C1=O	–	> 50 µM	42 µM	200 µM (≈ 83.9 µg/mL)	> 200 µM	> 200 µM	> 200 µM	200 µM (≈ 83.9 µg/mL)	100 µM (≈ 41.9 µg/mL)	6.25 µM (≈ 2.62 µg/mL)	100 µM (≈ 41.9 µg/mL)	100 µM (≈ 41.9 µg/mL)
